The values that follow come from article PMC7299768 (Journal of controlled release : official journal of the …, 2020).

The nature of one data set: Drug loading efficiency. It counts as physicochemical. Conditions: (encapsulated drug/total drug) x100%; natural lipid NPs. An outline of the steps:
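Loading into natural-lipid nanoparticles measured by dialysis in 10 K MWCO mini devices pre-equilibrated with release medium (3% MeOH, 0.1% Polysorbate 80 in PBS, pH 7.4). Entrapped drug is apical minus basal concentration; free drug is basal concentration. Quantified by HPLC-UV (C18 column, 282 nm). Efficiency = encapsulated/total drug ×100%, from three batches.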

Data set [1] is described as follows: Pharmacokinetics and tissue bio-distribution after single oral administration. It counts as in vivo, C57BL/6J mice. The following applies: for Level in most of the blood samples: after oral free-6-S or 6-S-NL 5 mg/kg. An outline of the steps:
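Single oral gavage of 5 mg/kg to fasted (4 h) female C57BL/6J mice, as free test compound in 0.5% CMC-Na/PBS or as lipid nanoparticles in PBS. Sparse sampling, 3 mice/time point: blood (K₂EDTA) 5 min–8 h; stomach, small intestine, colon, liver and kidney 15 min–8 h. Acetonitrile precipitation, LC-MS/MS (MRM) of parent and metabolites. Cmax and Tmax observed; T1/2 = ln2/k.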

For data set [2] the following is noted: cited from earlier work.
In another data set the test system is inflamed Raw 264.7 cells. The data set is described as follows: In vitro anti-inflammation assay. It counts as cell-based. Conditions: 1.0 μg/mL; for IL-1β gene expression / IL-6 gene expression / IL-10 gene expression / TNF-α gene expression: LPS-inflamed Raw 264.7 cells, RT-PCR; for Anti-inflammatory activities compared with 6-shogaol: inflamed Raw 264.7 cells.

A further data set concerns wounded Caco-2 BBE cells. Description: In vitro wound-healing assay. Format: cell-based. The following applies: 0.6 mL of 1.0 μg/mL solution; ECIS. An outline of the steps: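 Caco-2 BBE cells were grown on ECIS 8W1E electrode plates in humidified 5% CO₂. At confluence, medium with or without test compound (1.0 μg/mL) or control formulation was added. Monolayers were wounded by a 30 s pulse (40 kHz, 4.5 V), and recovery was followed as impedance, with resistance measured at 500 Hz and 1 V.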

Setting [3] is: oral 5 mg/kg, compared to the 6-S-NL group.

For the compound `CCCCC/C=C/C(=O)CCc1ccc(O)c(OC)c1` [6-shogaol], the Drug loading efficiency in the data set “Drug loading efficiency” was determined as 89.1 ± 2.6%. Further, the “Tmax of 6-shogaol in the colon” value in data set [1] (oral 5 mg/kg) was 1.5 h. In addition, in data set [1] (oral 5 mg/kg, compared to 6-S-NL), the “M13 concentrations in the small intestine, comparison” value was “higher”. For the same compound, in data set [1] (setting [3]), the “AUC values of M2 and M13 in liver and kidney tissues, comparison” value is listed as “higher”; the “Exposure (AUC) of 6-shogaol in stomach and small intestine tissues, comparison” value is “significantly higher”. Besides, the “Effective 6-shogaol concentration in vitro” value in data set [2] is reported as “about 1 μg/mL”.
Turning to `CCCCCC(CC(=O)CCc1ccc(O)c(OC)c1)SC[C@H](N)C(=O)O` (stereo partly shown) [M2], the Drug loading efficiency in the data set “Drug loading efficiency” is reported as 91.3 ± 3.1%. Moreover, in data set [1], the “Level in most of the blood samples” value is reported as “below the LLOQ”. In the data set with inflamed Raw 264.7 cells, the IL-1β gene expression result is “down-regulate”, the IL-6 gene expression result is reported as “down-regulate”, the IL-10 gene expression result is reported as “up-regulate” and the TNF-α gene expression result is “down-regulate”. The “Anti-inflammatory activities compared with 6-shogaol” value with inflamed Raw 264.7 cells is on record as “higher”. Besides, the “Healing of wounded Caco-2 epithelial monolayers compared with 6-shogaol” value with wounded Caco-2 BBE cells is reported as “healed significantly faster”.
Take `CCCCCC(CC(=O)CCc1ccc(O)c(OC)c1)SC[C@H](NC(=O)CC[C@H](N)C(=O)O)C(=O)NCC(=O)O` (stereo partly shown) [M13]: the Drug loading efficiency in “Drug loading efficiency” was 83.3 ± 1.9%. Further, the “Level in most of the blood samples” value in data set [1] is recorded as “below the LLOQ”. Besides, in the data set with inflamed Raw 264.7 cells, the IL-1β gene expression entry is recorded as “down-regulate”, the IL-6 gene expression entry is listed as “down-regulate”, the IL-10 gene expression entry was “up-regulate” and the TNF-α gene expression result is “down-regulate”. The “Anti-inflammatory activities compared with 6-shogaol” value in the data set with inflamed Raw 264.7 cells is on record as “higher”. Besides, in the data set on wounded Caco-2 BBE cells, the “Healing of wounded Caco-2 epithelial monolayers compared with 6-shogaol” value was “healed significantly faster”.
